Measurements from the array DNA melting data of Ke et al. (doi:10.1101/2024.01.08.574731).

How the values were obtained:
[1] = melting temperature; fluorescence melt of hairpins on a sequencing array, two-state fit, raised by 9.35 °C to match UV melts; conditions: sodium 0.088 M
Outline: (§1)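 Hairpins were imaged by Cy3 fluorescence on a sequenced MiSeq flow cell with annealed Cy3 and quencher oligos, in 50 mM Na-HEPES pH 8.0, 25 mM NaCl, in 2.5 °C steps up to 60 °C. Bootstrapped two-state fits of normalised signals gave melting temperature and folding enthalpy. Four replicates were combined by inverse variance, and fitted temperatures were raised by 9.35 °C to match UV melts.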

[2] = folding enthalpy; higher = less favourable; fluorescence melt of hairpins on a sequencing array, two-state fit; conditions: sodium 0.088 M
Outline: as §1

| Sequence | Tm [1] [°C] | folding enthalpy [2] [kcal/mol] |
| --- | --- | --- |
| GTTTGTCCGAAAGGAAAC (((..(((....)))))) | 35.9 | -18.9 |
| GTTTGTGCGAAAGCAAAC (((..(((....)))))) | 41.5 | -18.2 |
| GTTTGTGGAAACACAGAC ((.((((....)))).)) | 43.9 | -23.6 |
| GTTTTACGAAAGTATAAC (((.(((....))).))) | 37.5 | -23.9 |
| GTTTTAGAAATAAAAC ((((((....)))))) | 36.7 | -22.3 |
| GTTTTAGGAAACTAAAGC (.(((((....))))).) | 31.5 | -15 |
| GTTTTCCGAAAGGAAAC (((.(((....)))))) | 47.8 | -13.6 |
| GTTTTCGGAAACGAAAAC (((((((....))))))) | 58.5 | -42.6 |
| GTTTTCGGAAACGAGAAC (((.(((....))).))) | 41.6 | -27.4 |
| GTTTTGCGAAAGCACAAC (((.(((....))).))) | 44.2 | -28.1 |
| GTTTTGGGAAACTAAGAC ((.((.(....).)).)) | 29 | -9.09 |
| GTTTTGGGAAACTAGAAC (((.(.(....).).))) | 23.7 | -7.83 |
| GTTTTTACGAAAGTAAAC (((..(((....)))))) | 29.9 | -17.1 |
| GTTTTTCGAAAGAAGAAC (((.(((....))).))) | 37.3 | -32.5 |
| GTTTTTGCGAAAGCAAAC (((..(((....)))))) | 35.2 | -11.9 |
| TAAGGGAAACCTTA (((((....))))) | 29.1 | -10.6 |
| TAATCGAAAGATTA (((((....))))) | 38.9 | -15.2 |
| TACACGAAAGTGTA (((((....))))) | 57.8 | -13.7 |
| TACGGGAAACCGTA (((((....))))) | 48.5 | -15.8 |
| TAGATGAAAATCTA (((((....))))) | 26.1 | -10.1 |

| Sequence | Tm [1] [°C] | folding enthalpy [2] [kcal/mol] |
| --- | --- | --- |
| TAGCTGAAAAGCTA (((((....))))) | 46.9 | -14.6 |
| TAGGAGAAATCCTA (((((....))))) | 25.9 | -8.63 |
| TAGGCGAAAGCCTA (((((....))))) | 65.5 | -12.2 |
| TAGTCGAAAGACTA (((((....))))) | 49.6 | -17.4 |
| TAGTTGAAAAACTA (((((....))))) | 27.4 | -11.8 |
| TATGCGAAAGCATA (((((....))))) | 60.1 | -13.6 |
| TATTCGAAAGAATA (((((....))))) | 36.7 | -14.3 |
| TCAACGAAAGTTGA (((((....))))) | 52 | -17.5 |
| TCCCAGAAATGGGA (((((....))))) | 43.8 | -15.9 |
| TCCTTGAAAAAGGA (((((....))))) | 35.1 | -11.1 |
| TCGAAGAAATTCGA (((((....))))) | 38.7 | -11.1 |
| TCGCTGAAAAGCGA (((((....))))) | 68.8 | -17.4 |
| TCGTAGAAATACGA (((((....))))) | 41.3 | -11.6 |
| TCTCGGAAACGAGA (((((....))))) | 47.9 | -19.6 |
| TCTGGGAAACCAGA (((((....))))) | 47.1 | -15 |
| TCTTCGAAAGAAGA (((((....))))) | 45.8 | -18.8 |
| TGAAAGAAATTTCA (((((....))))) | 26.4 | -5.86 |
| TGATCGAAAGATCA (((((....))))) | 51.3 | -21 |
| TGCGGGAAACCGCA (((((....))))) | 66.5 | -15.7 |
| TGCTCGAAAGAGCA (((((....))))) | 67.7 | -17.9 |
